Reference: ChEMBL document CHEMBL1122546, “A potent multisubstrate analogue inhibitor of human thymidylate synthetase” (J Med Chem, 1984)

How the values were obtained:
[1] = target: T1, Thymidylate synthase (Homo sapiens, UniProt P04818); experiment: Inhibitory activity against human thymidylate synthase with variable concentration of N5, 10-CH2-H4PteGlu and fixed dUMP (100 uM)
Summary of the method: (§1)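 HeLa-S3 TS purified on methotrexate–Sephadex. Tritium release from [5-3H]dUMP with dUMP fixed at 100 μM and CH2-H4PteGlu varied, in 150 mM Tris-HCl pH 7.5 with DTT, NaF, formaldehyde, BSA and sucrose. Reactions ran at 37 °C for 60 min, were stopped with TCA, treated with charcoal, and the supernatant counted. Apparent Ki from replots of double-reciprocal slopes (competitive) or intercepts (noncompetitive) against inhibitor concentration.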

[2] = Apparent Ki value for the inhibition of human thymidylate synthase in the presence of variable conc. of dUMP; Ki/Km
[3] = Apparent Ki value for the inhibition of human thymidylate synthase in the presence of variable conc. of N5,10-CH2-H4PteGlu; Ki/Km; summary of the method: as §1
[4] = target: T1, Thymidylate synthase; experiment: Inhibitory activity against human thymidylate synthase with variable concentration of dUMP and fixed N5,10-CH2-H4PteGlu (200 uM)
[5] = target: T1, Thymidylate synthase; experiment: Km of dUMP for human thymidylate synthase with variable concentration of dUMP and fixed N5,10-CH2-H4PteGlu (200 uM)
[6] = Apparent Ki value for the inhibition of human thymidylate synthase in the presence of variable conc. of dUMP
Summary of the method: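 Enzyme is HeLa-S3 thymidylate synthase, purified on methotrexate–Sephadex. Tritium release from [5-3H]dUMP (10:1 with dUMP), with dUMP varied and CH2-H4PteGlu fixed at 200 μM. Tris-HCl pH 7.5 buffer with DTT, NaF, formaldehyde, BSA and sucrose; 37 °C, 60 min. Inhibitor at several concentrations; double-reciprocal slopes or intercepts replotted against inhibitor concentration.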

[7] = Apparent Ki value for the inhibition of human thymidylate synthase in the presence of variable conc. of N5,10-CH2-H4PteGlu
Summary of the method: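 Thymidylate synthase purified from HeLa-S3 cells by methotrexate–Sephadex chromatography. Tritium-release assay, 37 °C for 60 min, at pH 7.5 (Tris-HCl) with DTT, NaF, formaldehyde, BSA and sucrose. dUMP (with [5-3H]dUMP, 10:1) fixed at 100 μM; CH2-H4PteGlu varied. Inhibitor tested at several concentrations. Lineweaver–Burk plots; slopes (competitive) or intercepts (noncompetitive) replotted against inhibitor concentration.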

T1 sequence (P04818 whole entry): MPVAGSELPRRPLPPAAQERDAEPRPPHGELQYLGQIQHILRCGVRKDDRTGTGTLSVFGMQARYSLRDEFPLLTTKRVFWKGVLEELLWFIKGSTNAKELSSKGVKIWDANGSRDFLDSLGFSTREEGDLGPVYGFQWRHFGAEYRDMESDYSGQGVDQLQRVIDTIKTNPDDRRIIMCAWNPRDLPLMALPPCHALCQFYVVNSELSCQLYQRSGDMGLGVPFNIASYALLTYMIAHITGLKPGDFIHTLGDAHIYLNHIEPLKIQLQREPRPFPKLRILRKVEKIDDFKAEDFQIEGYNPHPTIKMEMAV

Ki [1] [µM]	Ratio [2]	Ratio [3]	Ki [4] [µM]	Km [5] [µM]	Compound	Ratio [6]	Ratio [7]
240	50	4.8	150		Nc1nc2c(c(=O)[nH]1)N(Cc1cn([C@H]3C[C@H](O)[C@@H](CO)O3)c(=O)[nH]c1=O)C(CNc1ccc(C(=O)NC(CCC(=O)O)C(=O)O)cc1)CC2 (some centres not stated)		
				3	O=c1ccn([C@H]2C[C@H](O)[C@@H](COP(=O)(O)O)O2)c(=O)[nH]1 [DEOXYURIDINE MONOPHOSPHATE]		
					CCOC(=O)CCC(NC(=O)c1ccc(N(CC2CCc3nc(N)nc(O)c3N2)N=O)cc1)C(=O)OCC (configuration not stated)	80	3
150			240		CCOC(=O)CCC(NC(=O)c1ccc(N(CC2CCc3nc(N)[nH]c(=O)c3N2)N=O)cc1)C(=O)OCC (configuration not stated)		
700	40	14	120		COP(=O)(O)OC[C@H]1O[C@@H](n2cc(CN3c4c(nc(N)[nH]c4=O)CCC3CNc3ccc(C(=O)NC(CCC(=O)O)C(=O)O)cc3)c(=O)[nH]c2=O)C[C@@H]1O (some centres not stated)		

Compound	Ki [1] [µM]	Ratio [2]	Ratio [3]	Ki [4] [µM]	Km [5] [µM]	Ratio [6]	Ratio [7]
Nc1nc2c(c(=O)[nH]1)N(Cc1cn([C@H]3C[C@H](O)[C@@H](COP(O)O)O3)c(=O)[nH]c1=O)C(CNc1ccc(C(=O)NC(CCC(=O)O)C(=O)O)cc1)CC2 (some centres not stated)	0.25			0.058		0.02	0.005
